Measurements from ChEMBL document CHEMBL6134793, “Synthesis and structure-activity study of the antimicrobial lipopeptide brevibacillin” (RSC Med Chem, 2024).
Values after ≈ are worked out from the molar mass of the structure shown. Active and inactive are the calls of the source. No cut-off for these calls is given here.

Columns and labels:
[1] = test system: Pseudomonas aeruginosa; test: Antimicrobial activity against Pseudomonas aeruginosa ATCC […] assessed as growth inhibition by microdilution assay; format: functional
In short: (§1)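 Twofold serial microdilution of peptide (stocks 2 mg mL−1, diluted to 512 μg mL−1 in water with 10% DMSO) in strain medium, about 1 × 10^4 cfu per well. Media: TSB 20 h 37 °C (S. aureus, L. monocytogenes, B. subtilis, E. faecalis); LB 20 h 37 °C (P. aeruginosa, S. enterica, E. coli); Brucella 48 h 37 °C (C. coli). A595 read; MIC = lowest concentration with no visible growth; triplicate.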

[2] = Antimicrobial activity against Salmonella enterica serovar Newport ATCC 6962 assessed as growth inhibition by microdilution assay; format: functional, Salmonella enterica subsp. enterica serovar Newport; in short: as §1
[3] = test system: Enterococcus faecalis; test: Antimicrobial activity against Enterococcus faecalis ATCC 29212 assessed as growth inhibition by microdilution assay; format: functional; in short: as §1
[4] = test system: Pseudomonas aeruginosa; test: Antimicrobial activity against Pseudomonas aeruginosa ATCC […] assessed as diameter of growth inhibition at 128 ug/ml by radial diffusion assay; format: functional; settings: dose 128 µg/ml
In short: (§2)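 Agar well diffusion. Overnight cultures inoculated at 1% into 0.75% soft agar (TSB for S. aureus, LB for P. aeruginosa). Each well received 80 μL of peptide at 128 μg mL−1 in water with 10% DMSO; 10% DMSO served as negative control. Inhibition zone diameter scored after strain-specific incubation.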

[5] = test system: Staphylococcus aureus; test: Bacteriostatic activity against Staphylococcus aureus ATCC 6538 assessed as MBC/MIC ratio by microdilution assay; format: functional
In short: (§3)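 MIC wells showing complete inhibition were sampled, 10 μL spread on agar and incubated 48 h under strain conditions; MBC = lowest concentration giving no growth on agar. MIC by broth microdilution (TSB 20 h 37 °C for S. aureus; Brucella 48 h 37 °C for C. coli). Triplicate.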

[6] = Hemolytic activity in human erythrocytes at 128 ug/ml measured after 1 hr by absorbance based assay relative to control; format: toxicity, cell-based, Erythrocyte; settings: at 128 µg/mL, read-out: Activity
In short: (§4)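 Washed human donor erythrocytes at 1% hematocrit in PBS pH 7.4 exposed to twofold peptide dilutions (final 2–256 μg mL−1, up to 1% DMSO) for 1 h at 37 °C. After centrifugation, supernatant A405 read. % hemolysis relative to PBS (0%) and 1% Triton X-100 (100%). Triplicate; mean ± SEM.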

[7] = test system: Escherichia coli; test: Antimicrobial activity against Escherichia coli ATCC 25922 assessed as growth inhibition by microdilution assay; format: functional; in short: as §1
[8] = test system: Campylobacter coli; test: Antimicrobial activity against Campylobacter coli ATCC 33559 assessed as growth inhibition by microdilution assay; format: functional; in short: as §1
[9] = Cytotoxicity against human Caco-2 cells assessed as inhibition of cell viability incubated for 48 hrs by Cell Titer GLO assay; format: toxicity, cell-based
In short: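 Caco-2 cells in DMEM with 10% FCS, seeded 25 000 per well, adhered overnight, then given peptide at 2–256 μg mL−1 in complete medium for 48 h at 37 °C, 5% CO2. Controls: cisplatin 125 μM; 0.1% DMSO medium. Viability by ATP luminescence (CellTiter-Glo) versus untreated cells; IC50 from dose–response; mean ± SEM of at least three independent experiments.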

[10] = test system: Staphylococcus aureus; test: Antimicrobial activity against Staphylococcus aureus ATCC 6538 assessed as diameter of growth inhibition at 128 ug/ml by radial diffusion assay; format: functional; settings: dose 128 µg/ml; in short: as §2
[11] = test system: Clostridium perfringens; test: Antimicrobial activity against Clostridium perfringens ATCC 3628 assessed as growth inhibition by microdilution assay; format: functional
In short: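 Broth microdilution: twofold serial peptide dilutions in reinforced clostridial medium (RCM), seeded with about 1 × 10^4 cfu per well, incubated 20 h at 37 °C. Working solution 512 μg mL−1 made from a 2 mg mL−1 stock in water with 10% DMSO. Growth read as absorbance at 595 nm. MIC taken as the lowest concentration giving complete inhibition of visible growth; run in triplicate.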

[12] = Hemolytic activity in human erythrocytes assessed as fold decrease at 256 ug/ml measured after 1 hr by absorbance based assay relative to brevibacillin; format: toxicity, cell-based; settings: erythrocyte, dose 256 µg/ml; in short: as §4
[13] = test system: Staphylococcus aureus; test: Antimicrobial activity against Staphylococcus aureus ATCC 6538 assessed as growth inhibition by microdilution assay; format: functional; in short: as §1
[14] = test system: Listeria monocytogenes; test: Antimicrobial activity against Listeria monocytogenes ATCC 19111 assessed as growth inhibition by microdilution assay; format: functional; in short: as §1
[15] = test system: Bacillus subtilis; test: Antimicrobial activity against Bacillus subtilis ATCC 23957 assessed as growth inhibition by microdilution assay; format: functional; in short: as §1
[16] = test system: Staphylococcus aureus; test: Antimicrobial activity against Staphylococcus aureus ATCC 6538 assessed as growth inhibition at 128 ug/ml by radial diffusion assay; format: functional, organism-based; settings: dose 128.0 µg/ml; in short: as §2
[17] = test system: Pseudomonas aeruginosa; test: Antimicrobial activity against Pseudomonas aeruginosa ATCC […] assessed as growth inhibition at 128 ug/ml by radial diffusion assay; format: functional, organism-based; settings: dose 128.0 µg/ml; in short: as §2
[18] = Hemolytic activity in human erythrocytes at 256 ug/ml measured after 1 hr by absorbance based assay relative to control; format: toxicity, cell-based, Erythrocyte; settings: at 256 µg/mL, read-out: Activity; in short: as §4
[19] = test system: Campylobacter coli; test: Bacteriostatic activity against Campylobacter coli ATCC 33559 assessed as MBC/MIC ratio by microdilution assay; format: functional; in short: as §3
[20] = Hemolytic activity in human erythrocytes at 128 to 256 ug/ml measured after 1 hr by absorbance based assay; format: toxicity, cell-based; settings: erythrocyte, dose 128-256 µg/ml; in short: as §4
[21] = test system: Campylobacter coli; test: Bacteriostatic activity against Campylobacter coli ATCC 33559 measured after 48 hrs by microdilution assay; format: functional, organism-based; in short: as §3
[22] = test system: Staphylococcus aureus; test: Bactericidal activity against Staphylococcus aureus ATCC 6538 measured after 48 hrs by microdilution assay; format: functional, organism-based; in short: as §3

Compound | MIC [1] [µg/mL] | MIC [2] [µg/mL] | MIC [3] [µg/mL] | hemolysis at 1 h, 128 ug/ml [6] [%] | MIC [7] [µg/mL] | MIC [8] [µg/mL] | IC50 at 48 h [9] [µg/mL] | MIC [11] [µg/mL] | MIC [13] [µg/mL] | MIC [14] [µg/mL] | MIC [15] [µg/mL] | growth inhibition (qualitative call) [16] | growth inhibition (qualitative call) [17] | hemolysis at 1 h, 256 ug/ml [18] [%] | further results
C/C=C(/NC(=O)[C@@H](O)[C@@H](C)CC)C(=O)N[C@@H](CC(C)C)C(=O)N[C@H](CCCN)C(=O)N[C@H](C(=O)N[C@H](C(=O)N[C@H](C(=O)N[C@H](CCCCN)C(=O)N[C@H](C(=O)N[C@H](C(=O)N[C@@H](CCCCN)C(=O)N[C@H](Cc1ccc(O)cc1)C(=O)N[C@@H](CC(C)C)C(=O)N[C@H](CO)C(C)C)C(C)C)C(C)C)C(C)C)C(C)C)C(C)C | 4 | > 128 | 32 | 0.65 | 64 | 32 | 87.5 (≈ 56.2 µM) | 16 | 4 | 4 | 8 |  |  |  | Activity [4]: 12 mm; Ratio [5]: 8; Activity [10]: 11 mm; fold change (FC) [12]: 25
CC[C@H](NC(=O)[C@@H](O)[C@@H](C)CC)C(=O)N[C@@H](CC(C)C)C(=O)N[C@H](CCCN)C(=O)N[C@H](C(=O)N[C@H](C(=O)N[C@H](C(=O)N[C@H](CCCCN)C(=O)N[C@H](C(=O)N[C@H](C(=O)N[C@@H](CCCCN)C(=O)N[C@H](Cc1ccc(O)cc1)C(=O)N[C@@H](CC(C)C)C(=O)N[C@H](CO)C(C)C)C(C)C)C(C)C)C(C)C)[C@@H](C)CC)[C@@H](C)CC | 1 | > 128 | 2 | 15.5 | > 128 | 4 | 10 (≈ 6.3 µM) | 2 | 1 | 0.5 | 1 | Not active; Exhibited Small Decrease In Activity | Not active; Exhibited Small Decrease In Activity | 58.7 | Ratio [19]: 8
C/C=C(/NC(=O)[C@@H](O)[C@@H](C)CC)C(=O)N[C@@H](CC(C)C)C(=O)N[C@H](CCCN)C(=O)N[C@H](C(=O)N[C@H](C(=O)N[C@H](C(=O)N[C@H](CCCCN)C(=O)N[C@H](C(=O)N[C@H](C(=O)N[C@@H](CCCCN)C(=O)N[C@H](Cc1ccc(O)cc1)C(=O)N[C@@H](CC(C)C)C(=O)N[C@H](C(=O)O)C(C)C)C(C)C)C(C)C)C(C)C)[C@@H](C)CC)[C@@H](C)CC | > 128 | > 128 | > 128 |  | > 128 | 32 | > 256 | > 128 | > 128 | 128 | > 128 | inactive | inactive |  | Activity [20]: Non-toxic
CC[C@@H](NC(=O)[C@@H](O)[C@@H](C)CC)C(=O)N[C@@H](CC(C)C)C(=O)N[C@H](CCCN)C(=O)N[C@H](C(=O)N[C@H](C(=O)N[C@H](C(=O)N[C@H](CCCCN)C(=O)N[C@H](C(=O)N[C@H](C(=O)N[C@@H](CCCCN)C(=O)N[C@H](Cc1ccc(O)cc1)C(=O)N[C@@H](CC(C)C)C(=O)N[C@H](CO)C(C)C)C(C)C)C(C)C)C(C)C)C(C)C)C(C)C | 2 | > 128 | > 128 | 1.2 | 64 | 16 | 32.4 (≈ 20.8 µM) | 8 | 2 | 4 | 4 | Not active; Exhibited Small Decrease In Activity | Not active; Exhibited Small Decrease In Activity | 4.2 | 
C/C=C(/NC(=O)[C@@H](O)[C@@H](C)CC)C(=O)N[C@@H](CC(C)C)C(=O)N[C@H](CCCN)C(=O)N[C@H](C(=O)N[C@H](C(=O)N[C@H](C(=O)N[C@H](CCCCN)C(=O)N[C@H](C(=O)N[C@H](C(=O)N[C@@H](CCCCN)C(=O)N[C@H](Cc1ccc(O)cc1)C(=O)N[C@@H](CC(C)C)C(=O)N[C@H](CO)C(C)C)C(C)C)C(C)C)C(C)C)[C@@H](C)CC)[C@@H](C)CC | 1 | 64 | 4 | 9.6 | 32 | 8 | 10.9 (≈ 6.88 µM) | 4 | 2 | 2 | 1 | Active | Active | 25.2 | Activity [21]: Active; Activity [22]: Active
C/C=C(/NC(=O)[C@@H](O)[C@@H](C)CC)C(=O)N[C@@H](CC(C)C)C(=O)N[C@H](CCCN)C(=O)N[C@H](C(=O)N[C@H](C(=O)N[C@H](C(=O)N[C@H](CCCCN)C(=O)N[C@H](C(=O)N[C@H](C(=O)N[C@@H](CCCCN)C(=O)N[C@H](Cc1ccc(O)cc1)C(=O)N[C@@H](CC(C)C)C(=O)N[C@H](C(N)=O)C(C)C)C(C)C)C(C)C)C(C)C)[C@@H](C)CC)[C@@H](C)CC | 4 | > 128 | 16 | 11.8 | > 128 | > 128 | 16.6 (≈ 10.4 µM) | 16 | 8 | 2 | 4 | Not active; Exhibited Small Decrease In Activity | Not active; Exhibited Small Decrease In Activity | 30.1 | 
